Activity calls are given as the source filed them. No cut-off for these calls is given here.
Legend:
[1] = tested on: HEK293; assay: Selectivity ratio for rat alpha3beta4 nAChR transfected in HEK293 cells to rat alpha4beta2 nAChR transfected in HEK293 cells; format: cell-based
[2] = target: T1, Neuronal acetylcholine receptor; alpha4/beta2 (Rattus norvegicus, UniProt P09483+P12390); assay: Displacement of [3H]epibatidine from rat alpha4beta2 nAChR transfected in HEK293 cells after 2 hrs by beta-plate counting analysis; format: cell-based
Procedure, shortened: (§1)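 Cell lines KXα3β4R2 and KXα4β2R2 (rat receptors) were used. Membranes were prepared by homogenizing cells in 50 mM Tris pH 7.4 and centrifuging twice at 20000g. They were incubated 2 h at room temperature with 0.3 nM [3H]epibatidine plus test sample, then filtered on PEI-soaked glass fiber and counted. Nonspecific binding was defined by 1 µM AT-1001 or 0.1 µM epibatidine. Ki was obtained by Cheng–Prusoff; runs were in triplicate, at least twice.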

[3] = target: Neuronal acetylcholine receptor; alpha3/beta4 (Rattus norvegicus, UniProt P04757+P12392); assay: Displacement of [3H]epibatidine from rat alpha3beta4 nAChR transfected in HEK293 cells after 2 hrs by beta-plate counting analysis; format: cell-based; procedure, shortened: as §1
[4] = target: T1, Neuronal acetylcholine receptor; alpha4/beta2; assay: Antagonist activity at rat alpha4beta2 nAChR transfected in HEK293 cells after 10 mins by fluorescence assay in presence of nicotine; format: cell-based
Procedure, shortened: (§2)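 Transfected HEK cells were seeded at 4000/well the day before and loaded with blue membrane-potential dye in HBSS/20 mM HEPES pH 7.4 at 37 °C for 20 min. […] Fluorescence (ex 530, em 550–580) was recorded every 3 s for 120 s on a FlexStation.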

[5] = organism: Rattus norvegicus; assay: Selectivity ratio of Ki for rat alpha3beta4 nAChR to Ki for rat alpha4beta2 nAChR
Procedure, shortened: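 Selectivity was calculated from [3H]epibatidine-binding Ki values as (Ki α3β4 − Ki α4β2)/Ki α4β2.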

[6] = target: T2, Neuronal acetylcholine receptor; alpha4/beta2 (Rattus norvegicus) (UniProt P09483+P12390); assay: Noncompetitive inhibition of nicotine-induced rat alpha4beta2 nAChR transfected in HEK293 cells assessed as stimulation of membrane potential at 3 uM after 10 mins by fluorescence assay; format: cell-based; parameters: scale not given: the % may be the effect or the level left; procedure, shortened: as §2
[7] = target: T2, Neuronal acetylcholine receptor; alpha4/beta2 (Rattus norvegicus); assay: Noncompetitive inhibition of nicotine-induced rat alpha4beta2 nAChR transfected in HEK293 cells assessed as stimulation of membrane potential at 1 uM after 10 mins by fluorescence assay; format: cell-based; parameters: scale not given: the % may be the effect or the level left; procedure, shortened: as §2
[8] = target: T2, Neuronal acetylcholine receptor; alpha4/beta2 (Rattus norvegicus); assay: Inverse agonist activity at nicotine-induced rat alpha4beta2 nAChR activation transfected in HEK293 cells; format: cell-based
[9] = target: T2, Neuronal acetylcholine receptor; alpha4/beta2 (Rattus norvegicus); assay: Noncompetitive inhibition of nicotine-induced rat alpha4beta2 nAChR transfected in HEK293 cells assessed as stimulation of membrane potential after 10 mins by fluorescence assay; format: cell-based; procedure, shortened: as §2
[10] = target: T2, Neuronal acetylcholine receptor; alpha4/beta2 (Rattus norvegicus); assay: Noncompetitive inhibition of nicotine-induced rat alpha4beta2 nAChR transfected in HEK293 cells assessed as stimulation of membrane potential at 0.3 uM after 10 mins by fluorescence assay; format: cell-based; parameters: scale not given: the % may be the effect or the level left; procedure, shortened: as §2
[11] = target: T3, Neuronal acetylcholine receptor; alpha3/beta4 (Rattus norvegicus) (UniProt P04757+P12392); assay: Antagonist activity at rat alpha3beta4 nAChR transfected in HEK293 cells assessed as inhibition of nicotine-induced membrane potential stimulation at 10 uM after 10 mins by fluorescence assay; format: cell-based; procedure, shortened: as §2
[12] = target: T2, Neuronal acetylcholine receptor; alpha4/beta2 (Rattus norvegicus); assay: Agonist activity at rat alpha4beta2 nAChR transfected in HEK293 cells assessed as change in membrane potential measured every 3 secs for 120 secs by fluorescence assay; format: cell-based
Procedure, shortened: (§3)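 Membrane potential read with blue potentiometric dye on a FlexStation. Transfected HEK cells were seeded at 4000/well one day ahead, washed, then loaded with dye in HBSS containing 20 mM HEPES, pH 7.4, for 30 min at 37 °C. Compound was then dispensed automatically and fluorescence (ex 530, em 550–580) recorded every 3 s for 120 s.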

[13] = target: T3, Neuronal acetylcholine receptor; alpha3/beta4 (Rattus norvegicus); assay: Agonist activity at rat alpha3beta4 nAChR transfected in HEK293 cells assessed as change in membrane potential measured every 3 secs for 120 secs by fluorescence assay; format: cell-based; procedure, shortened: as §3
[14] = target: Nicotinic acetylcholine receptor alpha3/beta4/alpha5 (Homo sapiens, UniProt P30532+P30926+P32297); assay: Binding affinity to alpha3beta4alpha5 nAChR (unknown origin); format: protein-complex assay
Chain of Nicotinic acetylcholine receptor alpha3/beta4/alpha5 (P30926 whole entry): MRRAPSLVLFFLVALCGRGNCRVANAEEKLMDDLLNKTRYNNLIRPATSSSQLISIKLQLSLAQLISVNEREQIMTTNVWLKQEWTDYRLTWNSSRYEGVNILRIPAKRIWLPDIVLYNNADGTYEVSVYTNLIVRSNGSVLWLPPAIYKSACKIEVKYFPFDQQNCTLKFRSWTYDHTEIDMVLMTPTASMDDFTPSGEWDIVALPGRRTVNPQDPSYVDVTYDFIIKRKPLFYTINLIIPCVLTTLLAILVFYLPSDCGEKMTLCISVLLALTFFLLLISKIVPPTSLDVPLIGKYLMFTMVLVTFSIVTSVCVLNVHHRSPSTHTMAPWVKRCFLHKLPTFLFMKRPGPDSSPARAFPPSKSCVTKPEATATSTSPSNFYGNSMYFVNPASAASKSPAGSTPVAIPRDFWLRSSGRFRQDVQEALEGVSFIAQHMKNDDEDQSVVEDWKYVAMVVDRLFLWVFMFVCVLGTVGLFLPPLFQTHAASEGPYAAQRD
Chain of Nicotinic acetylcholine receptor alpha3/beta4/alpha5 (P32297 whole entry): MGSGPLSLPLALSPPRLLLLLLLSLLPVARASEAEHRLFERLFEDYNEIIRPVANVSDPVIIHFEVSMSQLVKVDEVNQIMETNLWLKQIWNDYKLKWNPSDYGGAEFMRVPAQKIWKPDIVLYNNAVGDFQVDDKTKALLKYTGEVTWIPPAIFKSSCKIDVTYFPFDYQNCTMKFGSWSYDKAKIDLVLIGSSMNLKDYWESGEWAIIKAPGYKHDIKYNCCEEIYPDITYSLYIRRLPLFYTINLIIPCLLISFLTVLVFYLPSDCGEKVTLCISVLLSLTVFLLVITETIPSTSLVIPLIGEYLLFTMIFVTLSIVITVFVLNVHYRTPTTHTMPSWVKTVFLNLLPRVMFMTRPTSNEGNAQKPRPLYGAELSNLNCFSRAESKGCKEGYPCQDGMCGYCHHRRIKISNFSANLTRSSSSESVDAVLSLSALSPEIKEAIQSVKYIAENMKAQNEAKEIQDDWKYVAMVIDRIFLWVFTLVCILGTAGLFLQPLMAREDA
Chain of Nicotinic acetylcholine receptor alpha3/beta4/alpha5 (P30532 whole entry): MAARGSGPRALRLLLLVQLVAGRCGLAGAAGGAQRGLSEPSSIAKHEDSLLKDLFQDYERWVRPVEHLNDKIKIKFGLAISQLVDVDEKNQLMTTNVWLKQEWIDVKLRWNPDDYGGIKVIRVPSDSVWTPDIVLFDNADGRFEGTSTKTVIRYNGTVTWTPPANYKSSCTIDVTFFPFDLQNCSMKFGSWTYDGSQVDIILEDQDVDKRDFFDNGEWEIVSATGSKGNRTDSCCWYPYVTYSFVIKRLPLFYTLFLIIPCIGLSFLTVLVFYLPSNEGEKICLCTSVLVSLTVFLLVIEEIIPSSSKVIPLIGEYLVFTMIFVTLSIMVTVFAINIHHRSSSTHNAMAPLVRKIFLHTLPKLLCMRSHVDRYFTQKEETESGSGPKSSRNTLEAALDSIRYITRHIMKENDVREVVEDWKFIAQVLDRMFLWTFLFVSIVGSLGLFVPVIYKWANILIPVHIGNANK

Chain of Neuronal acetylcholine receptor; alpha3/beta4 (P04757 whole entry): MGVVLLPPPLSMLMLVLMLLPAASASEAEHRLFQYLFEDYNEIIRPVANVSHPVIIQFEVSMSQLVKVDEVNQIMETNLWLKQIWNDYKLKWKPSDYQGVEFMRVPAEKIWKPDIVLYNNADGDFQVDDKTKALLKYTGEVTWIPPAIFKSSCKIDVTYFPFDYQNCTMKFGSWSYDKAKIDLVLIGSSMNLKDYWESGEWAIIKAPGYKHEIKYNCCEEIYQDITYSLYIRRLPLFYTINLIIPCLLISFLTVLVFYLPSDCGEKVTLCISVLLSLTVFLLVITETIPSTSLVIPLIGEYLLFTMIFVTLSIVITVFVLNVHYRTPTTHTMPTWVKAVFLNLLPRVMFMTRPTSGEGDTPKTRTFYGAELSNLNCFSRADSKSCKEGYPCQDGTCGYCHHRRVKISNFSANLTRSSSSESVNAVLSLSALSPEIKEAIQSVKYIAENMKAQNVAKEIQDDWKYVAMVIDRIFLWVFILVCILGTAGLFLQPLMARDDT
Chain of Neuronal acetylcholine receptor; alpha3/beta4 (P12392 whole entry): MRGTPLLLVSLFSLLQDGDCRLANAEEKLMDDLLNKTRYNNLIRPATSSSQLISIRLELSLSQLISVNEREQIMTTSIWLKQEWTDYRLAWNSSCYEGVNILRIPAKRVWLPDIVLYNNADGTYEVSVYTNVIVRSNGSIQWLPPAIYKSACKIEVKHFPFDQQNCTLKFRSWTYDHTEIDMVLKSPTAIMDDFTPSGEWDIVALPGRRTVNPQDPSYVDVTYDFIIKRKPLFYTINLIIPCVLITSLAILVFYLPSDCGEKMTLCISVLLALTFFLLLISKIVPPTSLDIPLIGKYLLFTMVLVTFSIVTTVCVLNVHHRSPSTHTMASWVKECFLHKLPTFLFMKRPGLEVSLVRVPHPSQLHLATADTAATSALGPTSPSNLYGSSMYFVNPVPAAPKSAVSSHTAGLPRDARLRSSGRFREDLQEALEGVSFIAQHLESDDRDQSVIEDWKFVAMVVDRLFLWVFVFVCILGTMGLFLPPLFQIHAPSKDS
T1 sequence (P09483 whole entry): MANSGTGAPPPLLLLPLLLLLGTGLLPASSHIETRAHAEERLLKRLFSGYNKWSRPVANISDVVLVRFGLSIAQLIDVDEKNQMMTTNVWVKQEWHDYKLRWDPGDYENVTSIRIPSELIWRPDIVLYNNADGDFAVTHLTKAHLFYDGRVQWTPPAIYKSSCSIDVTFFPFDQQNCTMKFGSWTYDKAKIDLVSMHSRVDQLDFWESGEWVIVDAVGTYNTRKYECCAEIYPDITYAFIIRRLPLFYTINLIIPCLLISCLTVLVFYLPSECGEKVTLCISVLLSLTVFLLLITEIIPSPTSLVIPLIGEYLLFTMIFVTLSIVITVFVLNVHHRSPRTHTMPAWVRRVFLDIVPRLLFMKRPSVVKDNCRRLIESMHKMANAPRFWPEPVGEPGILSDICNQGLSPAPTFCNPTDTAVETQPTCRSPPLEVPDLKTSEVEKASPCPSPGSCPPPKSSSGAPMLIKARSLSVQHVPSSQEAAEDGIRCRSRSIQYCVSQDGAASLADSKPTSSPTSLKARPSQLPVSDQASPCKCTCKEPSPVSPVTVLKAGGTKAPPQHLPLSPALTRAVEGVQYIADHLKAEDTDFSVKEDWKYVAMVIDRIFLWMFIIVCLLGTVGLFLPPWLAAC
T1 sequence (P12390 whole entry): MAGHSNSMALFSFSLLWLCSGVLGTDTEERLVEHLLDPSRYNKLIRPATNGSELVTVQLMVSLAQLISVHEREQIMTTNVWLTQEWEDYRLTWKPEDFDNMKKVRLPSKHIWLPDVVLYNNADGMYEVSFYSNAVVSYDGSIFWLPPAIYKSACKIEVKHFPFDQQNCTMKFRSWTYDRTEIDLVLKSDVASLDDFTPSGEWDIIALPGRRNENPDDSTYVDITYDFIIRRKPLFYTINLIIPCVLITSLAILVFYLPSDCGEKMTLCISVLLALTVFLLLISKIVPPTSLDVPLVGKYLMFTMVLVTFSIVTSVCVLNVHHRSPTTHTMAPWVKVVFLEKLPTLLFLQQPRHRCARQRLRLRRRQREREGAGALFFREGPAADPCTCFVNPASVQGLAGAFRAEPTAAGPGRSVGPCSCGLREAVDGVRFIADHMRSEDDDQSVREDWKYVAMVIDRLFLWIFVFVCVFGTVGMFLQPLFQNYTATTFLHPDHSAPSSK

Structure (SMILES) | Selectivity ratio [1] | Ki [2] [µM] | Ki [3] [µM] | further results
CC(C)CCCN1C(=N)NC[C@@H]1CCCCN1C[C@@H](CC2CCCCC2)N(CC2CCC(C(C)(C)C)CC2)C1=N (some centres not stated) | 21.2 | – | – | –
N=C1N(CCCC[C@H]2CN=C(N)N2CCc2ccc(Cl)c(Cl)c2)C[C@@H](Cc2ccc3ccccc3c2)N1CCc1ccc(Br)cc1 | – | 2.5 | 4 | –
N=C1NC[C@H](CCCCN2C[C@@H](Cc3ccc4ccccc4c3)N(CCc3ccc(Cl)c(Cl)c3)C2=N)N1CCc1ccc(Cl)c(Cl)c1 | 6.3 | – | – | –
CC(C)CCCN1C(N)=NC[C@@H]1CCCCN1C[C@@H](CC2CCCCC2)N(CC2CCC(C(C)(C)C)CC2)C1=N (some centres not stated) | – | 3.5 | 78.4 | –
CC(C)(C)C1CCC(CN2CCN(CCCC[C@H]3CN=C(N)N3CCc3cccnc3)C2=N)CC1 (some centres not stated) | – | 0.433 | 27.6 | IC50 [4]: 2.82 µM
CC(C)(C)C1CCC(CN2C(=N)N(CCCC[C@@H]3CNC(=N)N3CCc3cccnc3)C[C@H]2CC2CCCCC2)CC1 (some centres not stated) | – | 0.257 | 33.4 | Ratio Ki [5]: 130; IC50 [4]: 1.69 µM
CC(C)(C)C1CCC(CN2C(=N)N(CCCC[C@H]3CNC(=N)N3CCc3cccc(F)c3)C[C@H]2Cc2ccccc2)CC1 (some centres not stated) | 19 | 1.59 | 61.7 | Ratio Ki [5]: 39; IC50 [4]: 26.3 µM
CO[C@H]1CC=C2CCN3CCC4=C(CC(=O)OC4)[C@]23C1 | – | 0.485 | > 10 | IC50 [4]: 0.624 µM
CC(C)(C)C1CCC(CN2C(=N)N(CCCC[C@H]3CN=C(N)N3CCc3cccnc3)C[C@H]2CC2CCCCC2)CC1 (some centres not stated) | – | 0.34 | 59.7 | IC50 [4]: 2.83 µM
CC(C)(C)C1CCC(CN2C(=N)N(CCCC[C@H]3CNC(=N)N3CCc3cccnc3)C[C@H]2Cc2ccccc2)CC1 (some centres not stated) | 20 | 0.118 | 56.5 | Activity [6]: 0%; Activity [7]: 38%; Ratio Ki [5]: 478; Activity [8]: Active; inhibition [9]: Dose-dependent effect; Activity [10]: 83%; inhibition [11]: 50%; Activity [12]: inactive; Activity [13]: inactive; Ki [14]: 9.06 µM; IC50 [4]: 0.514 µM
CC(C)(C)C1CCC(CN2C(=N)N(CCCC[C@H]3CN=C(N)N3CCc3cccnc3)C[C@@H]2Cc2ccccc2)CC1 (some centres not stated) | – | 0.323 | 23.8 | IC50 [4]: 1.47 µM
CC(C)(C)C1CCC(CN2C(=N)N(CCCC[C@H]3CNC(=N)N3CCc3cccc(F)c3)C[C@H]2CC2CCCCC2)CC1 (some centres not stated) | 25.9 | – | – | Ratio Ki [5]: 24
CCCCCCCN1C(N)=NC[C@@H]1CCCCN1C[C@@H](CC2CCCCC2)N(CCc2cccc(Br)c2)C1=N | – | 2.8 | 23.4 | –
N=C1N(CCCC[C@H]2CN=C(N)N2CCc2ccc(Cl)c(Cl)c2)C[C@@H](Cc2ccc3ccccc3c2)N1CCc1cccc(Br)c1 | – | 1.9 | 3 | –
CC(C)(C)C1CCC(CN2C(=N)N(CCCC[C@H]3CNC(=N)N3CCc3cccnc3)C[C@@H]2Cc2ccccc2)CC1 (some centres not stated) | – | – | – | Ratio Ki [5]: 74
N=C1NC[C@H](CCCCN2C[C@@H](Cc3ccc4ccccc4c3)N(CCc3ccc(Br)cc3)C2=N)N1CCc1ccc(Cl)c(Cl)c1 | 0.6 | – | – | –
CCCCCCCN1C(=N)NC[C@@H]1CCCCN1C[C@@H](CC2CCCCC2)N(CC2CCC(C(C)(C)C)CC2)C1=N (some centres not stated) | 13.2 | – | – | –
CCCCCCCN1C(N)=NC[C@@H]1CCCCN1C[C@@H](Cc2ccccc2)N(CC2CCC(C(C)(C)C)CC2)C1=N (some centres not stated) | – | 2.7 | 54.4 | –
CC(C)CCCN1C(=N)NC[C@@H]1CCCCN1C[C@@H](Cc2ccccc2)N(CC2CCC(C(C)(C)C)CC2)C1=N (some centres not stated) | 28.5 | – | – | –
CC(C)(C)C1CCC(CN2C(=N)N(CCCC[C@H]3CN=C(N)N3CCc3cccnc3)C[C@@H]2CC2CCCCC2)CC1 (some centres not stated) | – | 0.611 | 78.1 | IC50 [4]: 3.4 µM
N=C1NC[C@H](CCCCN2C[C@@H](Cc3ccc4ccccc4c3)N(CCc3cccc(Br)c3)C2=N)N1CCc1ccc(Cl)c(Cl)c1 | 0.6 | – | – | –
CCCCCCCN1C(=N)NC[C@@H]1CCCCN1C[C@@H](CC2CCCCC2)N(CCc2cccc(Br)c2)C1=N | 7.2 | – | – | –
CC(C)(C)C1CCC(CN2C(=N)N(CCCC[C@H]3CNC(=N)N3CCc3cccnc3)C[C@@H]2CC2CCCCC2)CC1 (some centres not stated) | – | – | – | Ratio Ki [5]: 128

Structure (SMILES) | Selectivity ratio [1] | Ki [2] [µM] | Ki [3] [µM] | further results
CC(C)CCCN1C(N)=NC[C@@H]1CCCCN1C[C@@H](Cc2ccccc2)N(CC2CCC(C(C)(C)C)CC2)C1=N (some centres not stated) | – | 2.3 | 68.4 | –
N=C1NC[C@H](CCCCN2C[C@H](Cc3ccc4ccccc4c3)N(CCc3cccc(Br)c3)C2=N)N1CCc1ccc(Cl)c(Cl)c1 | 0.8 | – | – | –
N=C1N(CCCC[C@H]2CN=C(N)N2CCc2ccc(Cl)c(Cl)c2)C[C@@H](Cc2ccc3ccccc3c2)N1CCc1ccc(Cl)c(Cl)c1 | – | 47.5 | 347 | –
CC(C)CCCN1C(=N)NC[C@@H]1CCCCN1C[C@@H](CC2CCCCC2)N(CCc2cccc(Br)c2)C1=N | 10.2 | – | – | –
N=C1N(CCCC[C@H]2CN=C(N)N2CCc2cccc(F)c2)C[C@@H](Cc2ccccc2)N1CCc1cccc(Br)c1 | – | 1.8 | 20.4 | –
N=C1NC[C@H](CCCCN2C[C@@H](Cc3ccccc3)N(CCc3cccc(Br)c3)C2=N)N1CCc1cccc(F)c1 | 10.1 | – | – | –
CCCCCCCN1C(=N)NC[C@@H]1CCCCN1C[C@@H](Cc2ccccc2)N(CC2CCC(C(C)(C)C)CC2)C1=N (some centres not stated) | 19.3 | – | – | –
N=C1N(CCCC[C@H]2CN=C(N)N2CCc2ccc(Cl)c(Cl)c2)C[C@H](Cc2ccc3ccccc3c2)N1CCc1cccc(Br)c1 | – | 43.4 | 76 | –
CC(C)CCCN1C(=N)NC[C@@H]1CCCCN1C[C@@H](Cc2ccccc2)N(CCc2cccc(Br)c2)C1=N | 17.5 | 2.6 | 47.8 | –
CCCCCCCN1C(=N)NC[C@@H]1CCCCN1C[C@@H](Cc2ccccc2)N(CCc2cccc(Br)c2)C1=N | 4.8 | 2.5 | 14.4 | –
CC(C)(C)C1CCC(CN2CCN(CCCC[C@@H]3CNC(=N)N3CCc3cccnc3)C2=N)CC1 (some centres not stated) | – | 2.22 | 51.9 | Ratio Ki [5]: 23; IC50 [4]: 2.95 µM
CC(C)(C)C1CCC(CN2CCN(CCCC[C@H]3CNC(=N)N3CCc3cccnc3)C2=N)CC1 (some centres not stated) | – | – | – | Ratio Ki [5]: 64
CC(C)(C)C1CCC(CN2C(=N)N(CCCC[C@H]3CN=C(N)N3CCc3cccc(F)c3)C[C@H]2CC2CCCCC2)CC1 (some centres not stated) | – | 3.73 | 88.9 | IC50 [4]: 5.32 µM
CC(C)(C)C1CCC(CN2C(=N)N(CCCC[C@H]3CNC(=N)N3CCc3cccnc3)C[C@H]2CC2CCCCC2)CC1 (some centres not stated) | – | – | – | Ratio Ki [5]: 176
CC(C)(C)C1CCC(CN2C(=N)N(CCCC[C@@H]3CNC(=N)N3CCc3cccnc3)C[C@H]2Cc2ccccc2)CC1 (some centres not stated) | – | 0.307 | 63.3 | Ratio Ki [5]: 206; IC50 [4]: 3.02 µM
CCCCCCCN1C(N)=NC[C@@H]1CCCCN1C[C@@H](CC2CCCCC2)N(CC2CCC(C(C)(C)C)CC2)C1=N (some centres not stated) | – | 3.9 | 55.1 | –
N=C1NC[C@H](CCCCN2C[C@@H](CC3CCCCC3)N(CCc3cccc(Br)c3)C2=N)N1CCc1cccc(F)c1 | 4.8 | – | – | –
N=C1N(CCCC[C@H]2CN=C(N)N2CCc2ccc(Cl)c(Cl)c2)C[C@H](Cc2ccc3ccccc3c2)N1CCc1ccc(Br)cc1 | – | 3.1 | 2.7 | –
N=C1NC[C@H](CCCCN2C[C@H](Cc3ccc4ccccc4c3)N(CCc3ccc(Br)cc3)C2=N)N1CCc1ccc(Cl)c(Cl)c1 | -0.1 | – | – | –
N=C1N(CCCC[C@H]2CN=C(N)N2CCc2ccc(Cl)c(Cl)c2)C[C@H](Cc2ccc3ccccc3c2)N1CCc1ccc(Cl)c(Cl)c1 | – | 183 | 100 | –
CC(C)CCCN1C(N)=NC[C@@H]1CCCCN1C[C@@H](CC2CCCCC2)N(CCc2cccc(Br)c2)C1=N | – | 3.3 | 37.3 | –
N=C1N(CCCC[C@H]2CN=C(N)N2CCc2cccc(F)c2)C[C@@H](CC2CCCCC2)N1CCc1cccc(Br)c1 | – | 3.5 | 20.1 | –

Reference: ChEMBL document CHEMBL3108759, “Scaffold ranking and positional scanning utilized in the discovery of nAChR-selective compounds suitable for optimization studies” (J Med Chem, 2013)
